Data as given in ChEMBL document CHEMBL1772952 (J Med Chem, 2011).
pKi: −log10 of the molar value. The source made the active and inactive calls. The rule behind the calls is not given here.

Tests used:
[1] = species on record: Rattus norvegicus; test: Selectivity ratio of Ki for DAT in rat striatum to Ki for NET in rat cerebral cortex; assay type: tissue-based
In short: (§1)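 Ratio of Ki values from [3H]substrate uptake inhibition: [3H]dopamine for DAT in rat striatum, and [3H]serotonin for SERT or [3H]norepinephrine for NET in rat cerebral cortex. Each Ki came from an IC50 fitted over at least five triplicate concentrations, converted by Cheng-Prusoff.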

[2] = species on record: Rattus norvegicus; test: Selectivity ratio of Ki for SERT in rat cerebral cortex to Ki for NET in rat cerebral cortex; assay type: tissue-based; in short: as §1
[3] = species on record: Rattus norvegicus; test: Selectivity ratio of Ki for DAT in rat striatum to Ki for SERT in rat cerebral cortex; assay type: tissue-based; in short: as §1
[4] = Inhibition of NET in rat cerebral cortex assessed as [3H]norepinephrine accumulation; assay type: tissue-based
In short: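 Rat cerebral cortex tissue; uptake of [3H]norepinephrine via NET measured. At least five concentrations per compound, each in triplicate, spaced evenly around the IC50. IC50 obtained by nonlinear curve fitting, then converted to Ki by Cheng-Prusoff. Values are mean ± SEM of three to eight independent experiments.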

[5] = target: Sodium-dependent serotonin transporter (Rattus norvegicus, UniProt P31652); test: Inhibition of SERT in rat cerebral cortex assessed as [3H]serotonin accumulation; assay type: tissue-based
Chain of Sodium-dependent serotonin transporter (P31652 whole entry): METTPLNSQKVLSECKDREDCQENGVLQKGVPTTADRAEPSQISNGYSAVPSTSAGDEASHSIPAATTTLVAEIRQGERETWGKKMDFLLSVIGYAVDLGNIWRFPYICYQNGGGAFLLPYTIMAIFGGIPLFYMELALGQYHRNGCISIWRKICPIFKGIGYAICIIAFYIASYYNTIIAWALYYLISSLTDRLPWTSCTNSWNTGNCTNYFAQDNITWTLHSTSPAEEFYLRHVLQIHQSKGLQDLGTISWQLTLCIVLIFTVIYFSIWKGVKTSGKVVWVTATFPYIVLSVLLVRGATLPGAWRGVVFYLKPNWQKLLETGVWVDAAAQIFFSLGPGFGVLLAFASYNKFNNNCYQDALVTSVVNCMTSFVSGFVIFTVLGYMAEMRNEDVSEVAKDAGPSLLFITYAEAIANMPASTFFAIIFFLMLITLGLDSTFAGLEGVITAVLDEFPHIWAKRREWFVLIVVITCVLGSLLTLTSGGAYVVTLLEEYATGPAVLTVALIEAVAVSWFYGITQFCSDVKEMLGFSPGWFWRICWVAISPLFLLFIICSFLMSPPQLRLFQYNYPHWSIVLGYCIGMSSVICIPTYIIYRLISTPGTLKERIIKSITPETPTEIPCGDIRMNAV
In short: (§2)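 Uptake of [3H]dopamine (DAT, rat striatum) or [3H]serotonin (SERT, rat cerebral cortex) was measured with at least five triplicate concentrations spaced around the IC50. IC50 came from nonlinear curve fitting and was converted to Ki by Cheng-Prusoff. Values are mean ± SEM of 3–8 independent experiments.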

[6] = target: Sodium-dependent dopamine transporter (Rattus norvegicus, UniProt P23977); test: Inhibition of DAT in rat striatum assessed as [3H]dopamine accumulation; assay type: tissue-based; in short: as §2
Chain of Sodium-dependent dopamine transporter (P23977 whole entry): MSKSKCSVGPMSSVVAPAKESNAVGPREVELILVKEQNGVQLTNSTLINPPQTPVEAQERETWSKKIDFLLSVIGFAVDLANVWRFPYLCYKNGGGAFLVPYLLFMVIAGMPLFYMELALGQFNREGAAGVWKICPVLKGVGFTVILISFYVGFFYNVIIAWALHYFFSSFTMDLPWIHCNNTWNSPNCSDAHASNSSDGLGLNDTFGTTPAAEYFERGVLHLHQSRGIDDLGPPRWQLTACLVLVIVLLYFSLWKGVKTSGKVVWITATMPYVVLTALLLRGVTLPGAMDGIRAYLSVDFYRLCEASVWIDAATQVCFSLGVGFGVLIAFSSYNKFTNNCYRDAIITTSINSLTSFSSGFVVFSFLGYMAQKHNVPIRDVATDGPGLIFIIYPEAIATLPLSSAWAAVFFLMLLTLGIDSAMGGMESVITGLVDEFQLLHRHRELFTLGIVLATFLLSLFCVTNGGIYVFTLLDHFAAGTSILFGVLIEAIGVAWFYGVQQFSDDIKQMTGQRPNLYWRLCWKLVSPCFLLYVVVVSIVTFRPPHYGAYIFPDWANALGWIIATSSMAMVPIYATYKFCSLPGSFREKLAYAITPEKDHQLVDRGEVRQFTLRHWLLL

[7] = test system: Rattus norvegicus; test: Antidepressant activity in […] Sprague-Dawley rat assessed as reduction of immobility time at 10 mg/kg, ip administered 1 hr before test by forced swimming test; assay type: functional, organism-based; parameters: dose 10 mg/kg
In short: (§3)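 Male Sprague-Dawley rats (200–225 g), drug-naive and used once. Forced swim test: 15 min pretest swim in a water-filled glass cylinder (depth 22 cm, 24–25 °C). Drug or vehicle (10% β-hydroxypropyl cyclodextrin) was given i.p. 15 min after the pretest and again before the 5 min test swim 24 h later. Immobility was scored from video by a blinded rater.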

[8] = test system: Rattus norvegicus; test: Antidepressant activity in […] Sprague-Dawley rat assessed as reduction of immobility time at 15 mg/kg, ip administered 30 mins before test by forced swimming test; assay type: functional, organism-based; parameters: dose 15 mg/kg; in short: as §3

With `c1ccc(C(c2ccccc2)[C@@H]2CC[C@H](NCc3cccs3)CO2)cc1` as the molecule, how does the Ratio Ki [1] read?
Its Ratio Ki is 0.88.

And the Ratio Ki [2]?
The Ratio Ki was 3.94.

What about the Ratio Ki [3] of the same molecule?
The Ratio Ki was 0.22.

And the pKi [4]?
Its pKi is 7.33.

What about the pKi [5] of the same molecule?
The pKi was 6.73.

And the pKi [6]?
The pKi was 7.38.

With `c1ccc(C(c2ccccc2)[C@@H]2CC[C@H](NCc3ccncc3)CO2)cc1` as the molecule, how does the Ratio Ki [1] read?
The Ratio Ki was 0.06.

What about the Ratio Ki [2] of the same molecule?
The Ratio Ki was 1.92.

What about the Ratio Ki [3] of the same molecule?
The Ratio Ki was 0.03.

And the pKi [4]?
The pKi was 6.34.

What about the pKi [5] of the same molecule?
Its pKi is 6.05.

And the pKi [6]?
Its pKi is 7.55.

For `c1ccc(C(c2ccccc2)[C@@H]2CC[C@H](NCc3ccccn3)CO2)cc1`, which Ratio Ki [1] is on record?
The Ratio Ki was 0.41.

What about the Ratio Ki [2] of the same molecule?
The Ratio Ki was 0.96.

And the Ratio Ki [3]?
The Ratio Ki was 0.43.

What about the pKi [5] of the same molecule?
The pKi was 6.32.

And the pKi [6]?
The pKi was 6.68.

Which results are given for `c1ccc(C(c2ccccc2)[C@@H]2CC[C@H](NCc3ccco3)CO2)cc1`?
Ratio Ki [1]: 1.84; Ratio Ki [2]: 1.92; Ratio Ki [3]: 0.96; pKi [4]: 7.22; pKi [5]: 6.94; pKi [6]: 6.96

With `COc1cccc([C@H](O)CN[C@H]2CC[C@@H](C(c3ccccc3)c3ccccc3)OC2)c1` as the molecule, how does the Ratio Ki [1] read?
Its Ratio Ki is 0.46.

And the Ratio Ki [2]?
The Ratio Ki was 2.16.

What about the Ratio Ki [3] of the same molecule?
The Ratio Ki was 0.21.

And the pKi [4]?
Its pKi is 6.52.

And the pKi [5]?
Its pKi is 6.19.

What about the pKi [6] of the same molecule?
The pKi was 6.86.

With `Oc1cccc(CN[C@H]2CC[C@@H](C(c3ccccc3)c3ccccc3)OC2)c1` as the molecule, how does the Ratio Ki [1] read?
Its Ratio Ki is 0.81.

And the Ratio Ki [2]?
Its Ratio Ki is 1.04.

And the Ratio Ki [3]?
Its Ratio Ki is 0.78.

What about the pKi [4] of the same molecule?
The pKi was 7.41.

And the pKi [5]?
The pKi was 7.40.

What about the pKi [6] of the same molecule?
The pKi was 7.50.

And the Activity [7]?
Its Activity is “Active”.

What does the source list for `c1ccc(C(c2ccccc2)[C@@H]2CC[C@H](NCc3ccc[nH]3)CO2)cc1`?
Ratio Ki [1]: 1.09; Ratio Ki [2]: 3.56; Ratio Ki [3]: 0.31; pKi [4]: 7.40; pKi [5]: 6.85; pKi [6]: 7.36

With `Oc1ccc(CN[C@H]2CC[C@@H](C(c3ccccc3)c3ccccc3)OC2)cc1` as the molecule, how does the pKi [5] read?
The pKi was 7.54.

And the pKi [6]?
Its pKi is 7.38.

With `COc1cccc([C@@H](O)CN[C@H]2CC[C@@H](C(c3ccccc3)c3ccccc3)OC2)c1` as the molecule, how does the Ratio Ki [1] read?
Its Ratio Ki is 0.29.

And the Ratio Ki [2]?
The Ratio Ki was 2.55.

What about the Ratio Ki [3] of the same molecule?
The Ratio Ki was 0.11.

And the pKi [4]?
The pKi was 6.37.

What about the pKi [5] of the same molecule?
Its pKi is 5.96.

And the pKi [6]?
The pKi was 6.90.

For `O[C@H](CN[C@H]1CC[C@@H](C(c2ccccc2)c2ccccc2)OC1)c1ccccc1`, which Ratio Ki [1] is on record?
The Ratio Ki was 0.18.

What about the Ratio Ki [2] of the same molecule?
Its Ratio Ki is 2.67.

What about the Ratio Ki [3] of the same molecule?
Its Ratio Ki is 0.07.

And the pKi [4]?
Its pKi is 6.53.

What about the pKi [5] of the same molecule?
Its pKi is 6.10.

And the pKi [6]?
The pKi was 7.27.

For `CN(C)CCCN1c2ccccc2CCc2ccccc21`, which Activity [8] is on record?
The Activity was “Active”.

Which results are given for `O[C@@H](CN[C@H]1CC[C@@H](C(c2ccccc2)c2ccccc2)OC1)c1ccccc1`?
Ratio Ki [1]: 0.9; Ratio Ki [2]: 5.78; Ratio Ki [3]: 0.15; pKi [4]: 6.79; pKi [5]: 6.03; pKi [6]: 6.84

With `O[C@@H](CN[C@H]1CC[C@@H](C(c2ccccc2)c2ccccc2)OC1)c1ccc(F)cc1` as the molecule, how does the Ratio Ki [1] read?
Its Ratio Ki is 0.13.

And the Ratio Ki [2]?
The Ratio Ki was 2.09.

And the Ratio Ki [3]?
Its Ratio Ki is 0.06.

What about the pKi [4] of the same molecule?
Its pKi is 6.26.

And the pKi [5]?
The pKi was 5.94.

What about the pKi [6] of the same molecule?
The pKi was 7.14.

What does the source list for `Oc1ccccc1CN[C@H]1CC[C@@H](C(c2ccccc2)c2ccccc2)OC1`?
Ratio Ki [1]: 1.25; Ratio Ki [2]: 2.75; Ratio Ki [3]: 0.45; pKi [4]: 6.80; pKi [5]: 6.36; pKi [6]: 6.70

With `COc1ccc(CN[C@H]2CC[C@@H](C(c3ccccc3)c3ccccc3)OC2)cc1` as the molecule, how does the pKi [4] read?
Its pKi is 7.53.

What about the pKi [6] of the same molecule?
The pKi was 7.80.

For `c1ccc(C(c2ccccc2)[C@@H]2CC[C@H](NCc3cccc4ccccc34)CO2)cc1`, which Ratio Ki [1] is on record?
Its Ratio Ki is 2.04.

And the Ratio Ki [2]?
The Ratio Ki was 0.38.

And the Ratio Ki [3]?
Its Ratio Ki is 5.33.

And the pKi [4]?
The pKi was 6.63.

What about the pKi [5] of the same molecule?
Its pKi is 7.05.

And the pKi [6]?
Its pKi is 6.33.

Which Ratio Ki [1] does the source give for `c1ccc(C(c2ccccc2)[C@@H]2CC[C@H](NCc3cccnc3)CO2)cc1` here?
The Ratio Ki was 0.41.

What about the Ratio Ki [2] of the same molecule?
Its Ratio Ki is 0.43.

What about the Ratio Ki [3] of the same molecule?
The Ratio Ki was 0.95.

What about the pKi [4] of the same molecule?
The pKi was 6.45.

And the pKi [5]?
Its pKi is 6.82.

What about the pKi [6] of the same molecule?
Its pKi is 6.84.

With `O[C@@H]1C[C@@H](C(c2ccccc2)c2ccccc2)OC[C@H]1NCc1ccc2[nH]ccc2c1` (single isomer, unassigned) as the molecule, how does the pKi [6] read?
The pKi was 7.07.

Which Ratio Ki [1] does the source give for `O[C@H](CN[C@H]1CC[C@@H](C(c2ccccc2)c2ccccc2)OC1)c1ccc(F)cc1` here?
The Ratio Ki was 0.48.

And the Ratio Ki [2]?
Its Ratio Ki is 3.72.

What about the Ratio Ki [3] of the same molecule?
The Ratio Ki was 0.13.

And the pKi [4]?
The pKi was 6.65.

What about the pKi [5] of the same molecule?
The pKi was 6.08.

And the pKi [6]?
Its pKi is 6.97.
